Experimental data from different studies.
Compare with care: the assays were run in different laboratories.
Organism: Escherichia coli
Effect on: microbial growth

With `C[C@@H](O)[C@H]1C(=O)N2C(C(=O)O)=C(SCCN=CN)C[C@H]12` the MIC was 0.5 µM (broth dilution; KCTC1682; 16 h).
`CC(C)Oc1c(NC(=O)c2ccc(NC(=O)[C@H](CC(N)=O)NC(=O)c3ccc(NC(=O)c4ccc(C#N)c(Cl)c4)cc3)cc2)ccc(C(=O)Nc2ccc(C(=O)O)cc2)c1O` gave an MIC of under 0.03 µg/mL (DSM1116).
The MIC of `N=C(N)c1cccc(OCc2ccccc2COc2cccc(C(=N)N)c2)c1` is reported as over 200 µg/mL (broth dilution; BW25113).
`Clc1cccc(NCc2ccc(Oc3ccccn3)cc2)c1` has an MIC of over 25 µg/mL.
For `Cc1ccc2nc(-c3cccnc3)[nH]c2c1`, the MIC was 128 µg/mL (broth dilution; ATCC25922).
For `N=C(N)c1ccc(OCCCCCCCCCCCOc2ccc(C(=N)N)cc2)cc1`, the MIC was over 25 µg/mL (broth dilution; BW25113).
For `CC1(C)S[C@@H]2[C@H](NC(=O)[C@H](N)c3ccccc3)C(=O)N2[C@H]1C(=O)O`, the MIC was 4 µg/mL (broth dilution; ATCC25922).
For `CC(C)Oc1c(NC(=O)c2ccc(NC(=O)[C@H](CC(N)=O)NC(=O)c3ccc(NC(=O)c4ccc(C#N)cc4)cc3)cc2)ccc(C(=O)O)c1O`, the MIC was over 64 µg/mL (DSM1116).
`O=C(Nc1ncc([N+](=O)[O-])s1)c1cccc(C(F)(F)F)c1` has an MIC of under 50 µM.
`O=C(CCc1cc(O)c(O)c(O)c1)NCCCCCCCC[P+](c1ccccc1)(c1ccccc1)c1ccccc1.[Br-]` has an MIC of over 32 µg/mL (broth dilution; ATCC25922; 18 h).
For `N=C(N)c1ccc(OCc2ccc(-c3ccccc3)cc2COc2ccc(C(=N)N)cc2)cc1`, the MIC was over 200 µg/mL (broth dilution; W3110).
For `NC1CCCCc2c1[nH]c1cc(Cl)c(Cl)cc21` (stereo not drawn), the MIC was 8 µg/mL (broth dilution; ATCC25922).
The MIC of `Cc1ccc(C)n1-c1ccc(-c2nnco2)cc1` is reported as 4 µg/mL (broth dilution; ATCC10536; 18 h).
For `N=C(N)c1cccc(OCc2cccc(COc3cccc(C(=N)N)c3)c2)c1`, the MIC was over 200 µg/mL (broth dilution; BW25113).
The MIC of `O=C(Cc1cc(O)c(O)c(O)c1)NCCCCCCCC[P+](c1ccccc1)(c1ccccc1)c1ccccc1.[Br-]` is reported as over 32 µg/mL (broth dilution; ATCC25922; 18 h).
For `N=C(N)c1ccc(OCc2cccc(COc3ccc(C(=N)N)cc3)c2)cc1`, the MIC was over 200 µg/mL (BW25113).
`O=C(Nc1ccc([N+](=O)[O-])cc1F)c1ccccc1O` has an MIC of over 64 µg/mL (broth dilution; ATCC25922).
The MIC of `Cc1ccc2nc(-c3c4ccccc4cc4ccccc34)[nH]c2c1` is reported as 128 µg/mL (broth dilution; ATCC25922).
`CCCCCC(=O)Oc1c(C)c(O)c(C(=O)/C=C/c2ccccc2)c(OC)c1C` has an MIC of 5000 µg/mL (broth dilution; ATCC25922).
The MIC of `CCCCCCC/C=C/C(=O)N1C(=O)/C(=C(\O)c2ccccc2)C(=O)C1CC(C)C` (stereo not drawn) is reported as over 200 µg/mL (K12, K12).
`CSc1ccc(-c2nc3ccc(C)cc3n2Cc2ccccc2)cc1` gave an MIC of 128 µg/mL (broth dilution; ATCC25922).
With `COc1c(C)c(OC)c(C(=O)/C=C/c2ccccc2)c(OC)c1C` the MIC was 5000 µg/mL (broth dilution; ATCC25922).
`Cc1ccc(C)n1-c1ccc(-c2nnc(S)s2)cc1` has an MIC of 2 µg/mL (broth dilution; ATCC10536; 18 h).
With `C[C@H]1COc2c(N3CCN(C)CC3)c(F)cc3c(=O)c(C(=O)O)cn1c23` the MIC was 0.25 µg/mL (broth dilution; ATCC25922).
For `CC1(C)S[C@@H]2[C@H](NC(=O)[C@H](N)c3ccccc3)C(=O)N2[C@H]1C(=O)O`, the MIC was 4 µg/mL (broth dilution; MG1655).
With `Cc1c(CN(C)C(=O)/C=C/c2cnc3c(c2)CC(NC(=O)OC(C)(C)C)C(=O)N3)oc2ccccc12` (stereo not drawn) the MIC was over 32 µg/mL (broth dilution; MG1655; clinical isolate).
`Cc1ccccc1NCc1ccc(Oc2ccccn2)cc1` gave an MIC of over 25 µg/mL.
`COc1c(C)c(OS(=O)(=O)c2ccc3ccccc3c2)c(C)c(OS(=O)(=O)c2ccc3ccccc3c2)c1C(=O)/C=C/c1ccccc1` gave an MIC of 5000 µg/mL (broth dilution; ATCC25922).
With `COc1cccc(-c2nc3ccccc3n2Cc2ccccc2)c1` the MIC was 128 µg/mL (broth dilution; ATCC25922).
The MIC of `COc1c(C(=O)Nc2ccc(C(=O)O)cc2)ccc2nc(-c3cc(NC(=O)C(CC(N)=O)NC(=O)c4ccc(NC(=O)c5ccc(C#N)cc5)cc4)cn3C)[nH]c12` (stereo not drawn) is reported as over 64 µg/mL (DSM1116).
`CCCCCCC/C=C/C(=O)N1CC(=O)/C(=C(\C)O)C1=O` has an MIC of over 200 µg/mL (K12, K12).
The MIC of `N=C(N)c1ccc(OCc2ccccc2COc2ccc(C(=N)N)cc2)cc1` is reported as over 200 µg/mL (broth dilution; BW25113).
With `CNc1cccc2cc(C(=O)NCc3ccc(C(=O)O)cc3)c(=O)[nH]c12` the MIC was over 64 µg/mL (broth dilution; ATCC25922).
`C[C@H](CCC(=O)NCCCNCCCCNCCCN)[C@H]1CC[C@H]2[C@@H]3CC[C@@H]4C[C@H](O)CC[C@]4(C)[C@H]3CC[C@]12C` gave an MIC of 128 µg/mL (broth dilution; MG1655; 20 h).
For `CC(C)Oc1c(NC(=O)c2ccc(NC(=O)[C@H](CC(N)=O)NC(=O)c3ccc(NC(=O)c4ccc(C5(C(F)(F)F)N=N5)cc4)cc3)cc2)ccc(C(=O)Nc2ccc(C(=O)O)cc2)c1O`, the MIC was 16 µg/mL (DSM1116).
`O=C1NN=C(N=Cc2ccccc2O)C1=NNn1c(-c2ccccc2)nc2ccccc2c1=O` has an MIC of 55.4 µM (broth dilution; 24 h).
`CCCCCCC/C=C/C(=O)N1C(=O)/C(=C(\O)C2CCNCC2)C(=O)C1CC(C)C` (stereo not drawn) has an MIC of 25 µg/mL (K12, K12).
`Fc1cccc(Cl)c1-c1nc2ccccc2[nH]1` gave an MIC of 64 µg/mL (broth dilution; ATCC25922).
For `CC(C)Oc1c(NC(=O)c2ccc(NC(=O)[C@H](CC(N)=O)NC(=O)c3ccc(NC(=O)c4cc(C#N)cn4C)cc3)cc2)ccc(C(=O)Nc2ccc(C(=O)O)cc2)c1O`, the MIC was at most 0.03 µg/mL (DSM1116).
`N=C(N)c1ccc(OCc2ccc(COc3ccc(C(=N)N)cc3)cc2)cc1` has an MIC of at least 200 µg/mL (BW25113).
With `C[C@H]1COc2c(N3CCN(C)CC3)c(F)cc3c(=O)c(C(=O)O)cn1c23` the MIC was at most 0.03 µg/mL (agar dilution; ATCC25).
For `Cc1ccc(C)n1-c1ccc(-c2nnc(-c3ccccc3Cl)[nH]2)cc1`, the MIC was 250 µg/mL (broth dilution; ATCC10536; 18 h).
`CC(C)Oc1c(NC(=O)c2ccc(NC(=O)[C@H](CC(N)=O)NC(=O)c3cccc(-c4cccc(C#N)c4)c3)cc2)ccc(C(=O)Nc2ccc(C(=O)O)cc2)c1O` gave an MIC of over 64 µg/mL (DSM1116).
`O=C(O)c1cn(C2CC2)c2cc(N3CCNCC3)c(F)cc2c1=O` gave an MIC of 4.72 µM (broth dilution; 24 h).
`Oc1ccc(Br)cc1-c1nc2ccccc2[nH]1` has an MIC of 64 µg/mL (broth dilution; ATCC25922).
With `N=C(N)c1ccc(OCc2ccc(Br)cc2COc2ccc(C(=N)N)cc2)cc1` the MIC was 200 µg/mL (broth dilution; W3110).
`O=C(O)c1cn(C2CC2)c2cc(N3CCNCC3)c(F)cc2c1=O` gave an MIC of 16 µg/mL (broth dilution; ATCC25922).
`Cc1cccc2nc(-c3ccc([N+](=O)[O-])o3)[nH]c12` gave an MIC of 4 µg/mL (broth dilution; ATTC25922).
For `COc1c(C)c(OS(=O)(=O)c2ccc3ccccc3c2)c(C)c(O)c1C(=O)/C=C/c1ccccc1`, the MIC was 5000 µg/mL (broth dilution; ATCC25922).
For `Fc1ccc(NCc2ccc(Oc3ccccn3)cc2)cc1`, the MIC was over 12.5 µg/mL.
The MIC of `CC(C)Oc1c(NC(=O)c2ccc(NC(=O)[C@H](CC(N)=O)NC(=O)c3ccc(NC(=O)c4ccc5c(c4)COC5=O)cc3)cc2)ccc(C(=O)Nc2ccc(C(=O)O)cc2)c1O` is reported as at most 0.03 µg/mL (DSM1116).
With `Clc1ccc(Cn2c(-c3ccc(Cl)cc3)nc3ccccc32)cc1` the MIC was 16 µg/mL (broth dilution; ATCC25922).
`CC(C)Oc1c(NC(=O)c2ccc(NC(=O)[C@H](CC(N)=O)NC(=O)c3ccc(NC(=O)c4ccc(N)cc4)cc3)cc2)ccc(C(=O)Nc2ccc(C(=O)O)cc2)c1O` gave an MIC of 2 µg/mL (DSM1116).
The MIC of `CCCCCCC#Cc1cncc(-c2nnc(SCc3ccc(Cl)cc3)n2C)c1` is reported as at least 20 µg/mL.
